Test results from ChEMBL document CHEMBL1629657, “In vitro antimicrobial activity of a new cephalosporin, ceftaroline, and determination of quality control ranges for MIC testing” (2009).
Converted amounts (≈) assume the structure as drawn.

Key:
Type in all cases: functional
Providencia stuartii = experiment: Antimicrobial activity against Proteus stuartii by broth microdilution method
Summary of the method: (§1)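 Clinical isolates were tested by CLSI broth microdilution in unsupplemented cation-adjusted Mueller-Hinton broth. The read-out was the MIC, reported as MIC90 (μg/ml) per species or phenotypic group. Ceftriaxone, levofloxacin and imipenem were run in parallel as comparators.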

Proteus vulgaris = experiment: Antimicrobial activity against Proteus vulgaris by broth microdilution method; summary of the method: as §1
Serratia marcescens = experiment: Antimicrobial activity against Serratia marcescens by broth microdilution method; summary of the method: as §1
Shigella sp. = experiment: Antimicrobial activity against Shigella spp. by broth microdilution method; summary of the method: as §1
Salmonella sp. = experiment: Antimicrobial activity against Salmonella spp. by broth microdilution method; summary of the method: as §1
Burkholderia cepacia = experiment: Antimicrobial activity against Burkholderia cepacia by broth microdilution method; summary of the method: as §1
Pseudomonas aeruginosa [1] = experiment: Antimicrobial activity against Pseudomonas aeruginosa by broth microdilution method; summary of the method: as §1
Pseudomonas aeruginosa [2] = experiment: Antimicrobial activity against multidrug resistant Pseudomonas aeruginosa by broth microdilution method
Summary of the method: (§2)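 Isolates of the stated resistance phenotype were tested by CLSI broth microdilution in unsupplemented cation-adjusted Mueller-Hinton broth. Ceftaroline was compared with ceftriaxone, levofloxacin and imipenem. Activity was expressed as MICs (MIC90 in μg/ml).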

[3] = system: Stenotrophomonas maltophilia; experiment: Antimicrobial activity against Stenotrophomonas maltophilia by broth microdilution method; summary of the method: as §1
Moraxella catarrhalis = experiment: Antimicrobial activity against Moraxella catarrhalis by broth microdilution method; summary of the method: as §1
Haemophilus influenzae [4] = experiment: Antimicrobial activity against beta-lactamase-negative Haemophilus influenzae by broth microdilution method
Summary of the method: (§3)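 CLSI broth microdilution in Haemophilus test medium (cation-adjusted Mueller-Hinton base) against clinical H. influenzae isolates of the stated phenotype. Ceftaroline was compared with ceftriaxone, levofloxacin and imipenem. Activity was expressed as MICs (MIC90 in μg/ml).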

Haemophilus influenzae [5] = experiment: Antimicrobial activity against beta-lactamase-positive Haemophilus influenzae by broth microdilution method
Summary of the method: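 H. influenzae isolates were tested by CLSI broth microdilution using Haemophilus test medium. The MIC was read and MIC90 (μg/ml) reported for the group. Ceftriaxone, levofloxacin and imipenem served as comparators.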

Haemophilus influenzae [6] = experiment: Antimicrobial activity against beta-lactamase-negative ampicillin resistant Haemophilus influenzae by broth microdilution method; summary of the method: as §3
Staphylococcus aureus [7] = experiment: Antimicrobial activity against methicillin-resistant Staphylococcus aureus by broth microdilution method; summary of the method: as §2
Staphylococcus aureus [8] = experiment: Antimicrobial activity against methicillin-susceptible Staphylococcus aureus by broth microdilution method; summary of the method: as §1
Staphylococcus aureus [9] = experiment: Antimicrobial activity against vancomycin-intermediate Staphylococcus aureus by broth microdilution method; summary of the method: as §1
Staphylococcus aureus [10] = experiment: Antimicrobial activity against vancomycin-resistant Staphylococcus aureus by broth microdilution method; summary of the method: as §2
Staphylococcus [11] = experiment: Antimicrobial activity against methicillin-resistant coagulase-negative Staphylococcus by broth microdilution method; summary of the method: as §2
Staphylococcus [12] = experiment: Antimicrobial activity against methicillin-susceptible coagulase-negative Staphylococcus by broth microdilution method; summary of the method: as §1
Enterococcus faecalis [13] = experiment: Antimicrobial activity against Enterococcus faecalis by broth microdilution method; summary of the method: as §1
Enterococcus faecalis [14] = experiment: Antimicrobial activity against vancomycin-susceptible Enterococcus faecalis by broth microdilution method; summary of the method: as §1
Enterococcus faecium [15] = experiment: Antimicrobial activity against Enterococcus faecium by broth microdilution method; summary of the method: as §1
Enterococcus faecium [16] = experiment: Antimicrobial activity against vancomycin-susceptible Enterococcus faecium by broth microdilution method; summary of the method: as §1
Corynebacterium jeikeium = experiment: Antimicrobial activity against Corynebacterium jeikeium by broth microdilution method; summary of the method: as §1
Listeria monocytogenes = experiment: Antimicrobial activity against Listeria monocytogenes by broth microdilution method; summary of the method: as §1
Streptococcus agalactiae = experiment: Antimicrobial activity against Streptococcus agalactiae by broth microdilution method
Summary of the method: (§4)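 Streptococcal isolates were tested by CLSI broth microdilution in cation-adjusted Mueller-Hinton broth supplemented with 3% lysed horse blood. The read-out was the MIC, with MIC90 (μg/ml) reported per group. Ceftriaxone, levofloxacin and imipenem served as comparators.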

Streptococcus pneumoniae [17] = experiment: Antimicrobial activity against levofloxacin-resistant Streptococcus pneumoniae by broth microdilution method
Summary of the method: (§5)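 CLSI broth microdilution in cation-adjusted Mueller-Hinton broth with 3% lysed horse blood, against streptococcal clinical isolates of the stated phenotype. Ceftaroline was compared with ceftriaxone, levofloxacin and imipenem. Activity was expressed as MICs (MIC90 in μg/ml).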

Streptococcus pneumoniae [18] = experiment: Antimicrobial activity against penicillin-resistant Streptococcus pneumoniae by broth microdilution method; summary of the method: as §5
Streptococcus pneumoniae [19] = experiment: Antimicrobial activity against penicillin-intermediate Streptococcus pneumoniae by broth microdilution method; summary of the method: as §5
Streptococcus pneumoniae [20] = experiment: Antimicrobial activity against penicillin-susceptible Streptococcus pneumoniae by broth microdilution method; summary of the method: as §4
Streptococcus pyogenes [21] = experiment: Antimicrobial activity against macrolide-resistant Streptococcus pyogenes by broth microdilution method; summary of the method: as §5
Streptococcus pyogenes [22] = experiment: Antimicrobial activity against macrolide-susceptible Streptococcus pyogenes by broth microdilution method; summary of the method: as §5
Streptococcus viridans = experiment: Antimicrobial activity against Streptococcus viridans group clinical isolate by broth microdilution method; summary of the method: as §4
Klebsiella aerogenes = experiment: Antimicrobial activity against ESBL-negative Enterobacter aerogenes by broth microdilution method; summary of the method: as §1
Enterobacter cloacae = experiment: Antimicrobial activity against ESBL-negative Enterobacter cloacae by broth microdilution method; summary of the method: as §1
Escherichia coli [23] = experiment: Antimicrobial activity against ESBL-negative Escherichia coli by broth microdilution method; summary of the method: as §1
Escherichia coli [24] = experiment: Antimicrobial activity against ESBL-positive Escherichia coli by broth microdilution method; summary of the method: as §1
Klebsiella pneumoniae [25] = experiment: Antimicrobial activity against ESBL-negative Klebsiella pneumoniae by broth microdilution method; summary of the method: as §1
Klebsiella pneumoniae [26] = experiment: Antimicrobial activity against ESBL-positive Klebsiella pneumoniae by broth microdilution method; summary of the method: as §1
Morganella morganii = experiment: Antimicrobial activity against Morganella morganii by broth microdilution method; summary of the method: as §1
Proteus mirabilis = experiment: Antimicrobial activity against Proteus mirabilis by broth microdilution method; summary of the method: as §1
Providencia rettgeri = experiment: Antimicrobial activity against Proteus rettgeri by broth microdilution method; summary of the method: as §1

## CO/N=C(\C(=O)N[C@@H]1C(=O)N2C(C(=O)O)=C(CSc3nc(=O)c(O)nn3C)CS[C@H]12)c1csc(N)n1 [CEFTRIAXONE]
Providencia stuartii
  MIC50: 0.06 µg/mL (≈ 0.108 µM)
  MIC90: 0.25 µg/mL (≈ 0.451 µM)
Proteus vulgaris
  MIC50: 1 µg/mL (≈ 1.8 µM)
  MIC90: > 32 µg/mL
Serratia marcescens
  MIC50: 0.25 µg/mL (≈ 0.451 µM)
  MIC90: 2 µg/mL (≈ 3.61 µM)
Shigella sp.
  MIC: 0.03 µg/mL (≈ 0.0541 µM)
  MIC50: 0.03 µg/mL (≈ 0.0541 µM)
  MIC90: 0.06 µg/mL (≈ 0.108 µM)
Salmonella sp.
  MIC50: 0.06 µg/mL (≈ 0.108 µM)
  MIC90: > 32 µg/mL
Burkholderia cepacia
  MIC50: > 32 µg/mL
  MIC90: > 32 µg/mL
Pseudomonas aeruginosa [1]
  MIC50: > 32 µg/mL
  MIC90: > 32 µg/mL
Pseudomonas aeruginosa [2]
  MIC: 16 µg/mL (≈ 28.9 µM)
[3]
  MIC50: > 32 µg/mL
  MIC90: > 32 µg/mL
Moraxella catarrhalis
  MIC50: 0.5 µg/mL (≈ 0.902 µM)
  MIC90: 1 µg/mL (≈ 1.8 µM)
Haemophilus influenzae [4]
  MIC: 0.015 µg/mL (≈ 0.027 µM)
  MIC50: 0.015 µg/mL (≈ 0.027 µM)
  MIC90: 0.015 µg/mL (≈ 0.027 µM)
Haemophilus influenzae [5]
  MIC: 0.015 µg/mL (≈ 0.027 µM)
  MIC50: 0.015 µg/mL (≈ 0.027 µM)
  MIC90: 0.015 µg/mL (≈ 0.027 µM)
Haemophilus influenzae [6]
  MIC50: 0.12 µg/mL (≈ 0.216 µM)
  MIC90: 0.12 µg/mL (≈ 0.216 µM)
Staphylococcus aureus [7]
  MIC50: 32 µg/mL (≈ 57.7 µM)
Staphylococcus aureus [8]
  MIC50: 4 µg/mL (≈ 7.21 µM)
  MIC90: 4 µg/mL (≈ 7.21 µM)
Staphylococcus aureus [9]
  MIC50: > 32 µg/mL
  MIC90: > 32 µg/mL
Staphylococcus aureus [10]
  MIC: > 32 µg/mL
Staphylococcus [11]
  MIC50: 16 µg/mL (≈ 28.9 µM)
  MIC90: > 32 µg/mL
Staphylococcus [12]
  MIC50: 2 µg/mL (≈ 3.61 µM)
  MIC90: 8 µg/mL (≈ 14.4 µM)
Enterococcus faecalis [13]
  MIC50: > 32 µg/mL
  MIC90: > 32 µg/mL
Enterococcus faecalis [14]
  MIC: > 32 µg/mL
  MIC50: > 32 µg/mL
  MIC90: > 32 µg/mL
Enterococcus faecium [15]
  MIC: > 32 µg/mL
  MIC50: > 32 µg/mL
  MIC90: > 32 µg/mL
Enterococcus faecium [16]
  MIC50: > 32 µg/mL
  MIC90: > 32 µg/mL
Corynebacterium jeikeium
  MIC50: > 32 µg/mL
  MIC90: > 32 µg/mL
Listeria monocytogenes
  MIC50: > 32 µg/mL
  MIC90: > 32 µg/mL
Streptococcus agalactiae
  MIC: 0.06 µg/mL (≈ 0.108 µM)
  MIC50: 0.06 µg/mL (≈ 0.108 µM)
  MIC90: 0.12 µg/mL (≈ 0.216 µM)
Streptococcus pneumoniae [17]
  MIC50: 0.25 µg/mL (≈ 0.451 µM)
  MIC90: 2 µg/mL (≈ 3.61 µM)
Streptococcus pneumoniae [18]
  MIC50: 2 µg/mL (≈ 3.61 µM)
  MIC90: 8 µg/mL (≈ 14.4 µM)
Streptococcus pneumoniae [19]
  MIC50: 0.25 µg/mL (≈ 0.451 µM)
  MIC90: 0.5 µg/mL (≈ 0.902 µM)
Streptococcus pneumoniae [20]
  MIC50: 0.03 µg/mL (≈ 0.0541 µM)
  MIC90: 0.06 µg/mL (≈ 0.108 µM)
Streptococcus pyogenes [21]
  MIC: 0.015 µg/mL (≈ 0.027 µM)
  MIC50: 0.015 µg/mL (≈ 0.027 µM)
  MIC90: 0.03 µg/mL (≈ 0.0541 µM)
Streptococcus pyogenes [22]
  MIC: 0.015 µg/mL (≈ 0.027 µM)
  MIC50: 0.015 µg/mL (≈ 0.027 µM)
  MIC90: 0.03 µg/mL (≈ 0.0541 µM)
Streptococcus viridans
  MIC50: 0.12 µg/mL (≈ 0.216 µM)
  MIC90: 1 µg/mL (≈ 1.8 µM)
Klebsiella aerogenes
  MIC50: 0.12 µg/mL (≈ 0.216 µM)
  MIC90: > 32 µg/mL
Enterobacter cloacae
  MIC50: 0.25 µg/mL (≈ 0.451 µM)
  MIC90: 0.5 µg/mL (≈ 0.902 µM)
Escherichia coli [23]
  MIC50: 0.06 µg/mL (≈ 0.108 µM)
  MIC90: 0.25 µg/mL (≈ 0.451 µM)
Escherichia coli [24]
  MIC50: > 32 µg/mL
  MIC90: > 32 µg/mL
Klebsiella pneumoniae [25]
  MIC50: 0.06 µg/mL (≈ 0.108 µM)
  MIC90: 0.12 µg/mL (≈ 0.216 µM)
Klebsiella pneumoniae [26]
  MIC50: 32 µg/mL (≈ 57.7 µM)
  MIC90: > 32 µg/mL
Morganella morganii
  MIC50: 0.5 µg/mL (≈ 0.902 µM)
  MIC90: 32 µg/mL (≈ 57.7 µM)
Proteus mirabilis
  MIC: 0.015 µg/mL (≈ 0.027 µM)
  MIC50: 0.015 µg/mL (≈ 0.027 µM)
  MIC90: 0.015 µg/mL (≈ 0.027 µM)
Providencia rettgeri
  MIC50: 0.06 µg/mL (≈ 0.108 µM)
  MIC90: 0.25 µg/mL (≈ 0.451 µM)
